In ChEMBL document CHEMBL1142669, “Synthesis and evaluation of double-prodrugs against HIV. Conjugation of D4T with 6-benzyl-1-(ethoxymethyl)-5-isopropyluracil (MKC-442, emivirine)-type reverse transcriptase inhibitors via the SATE prodrug approach” (J Med Chem, 2005):

Experiments:
[1] = system: Human immunodeficiency virus 1; test: Effective concentration of compound to inhibit human immunodeficiency virus HIV-1 strain N119 multiplication in MT-4 infected cells; type: functional, organism-based
How it was run: (§1)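 MT-4 cells were infected at 0.005 MOI and cultured 6 days in growth medium (RPMI 1640, 10% heat-inactivated FCS, antibiotics) with the compound dilutions. Infected and uninfected cultures without compound ran in parallel. HIV expression was quantified indirectly by MTT assay. EC50 was interpolated from plots of percent inhibition versus concentration.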

[2] = system: Human immunodeficiency virus 1; test: Effective concentration of compound to inhibit human immunodeficiency virus HIV-1 strain N119 multiplication in thymidine-kinase-deficient CEM cells; type: functional, organism-based; conditions: Human immunodeficiency virus 1, CCRF-CEM
How it was run: (§2)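 HIV-1 strains HTLV-IIIB (wild type) and N119 (RT Y181C) were grown in H9 cells in RPMI 1640 with 10% heat-inactivated FCS. CEM wt or CEM TK- cells were infected at 0.005 MOI with compound dilutions for 6 days, alongside infected and uninfected controls. HIV expression was read by HIV-1 antigen ELISA. IC50 was interpolated from % inhibition versus concentration plots.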

MT4 = test: Cytotoxic concentration required to reduce the viability of normal uninfected MT-4 cells; type: functional; conditions: Homo sapiens
How it was run: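 Uninfected MT-4 cultures were grown with the same compound dilutions as the antiviral assay, run in parallel. A 30% inhibition of cell growth relative to control cultures counted as significant. CC50 was interpolated from plots of percent inhibition versus compound concentration.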

[3] = system: Human immunodeficiency virus 2; test: Effective concentration of compound to inhibit human immunodeficiency virus HIV-2 multiplication in CEM wild type cells; type: functional, organism-based; conditions: Human immunodeficiency virus 2, CCRF-CEM
How it was run: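 CEM wild-type cells were infected at 0.005 MOI and held 6 days in growth medium containing the compound dilutions, alongside untreated infected and uninfected controls. HIV-1 or HIV-2 antigen was detected by ELISA. EC50 was interpolated from plots of percent inhibition versus concentration.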

[4] = system: Human immunodeficiency virus 1; test: Effective concentration of compound to inhibit human immunodeficiency virus HIV-1 wild type strain IIIB multiplication in CEM wild type cells; type: functional, organism-based; conditions: Human immunodeficiency virus 1, CCRF-CEM; how it was run: as §2
[5] = system: Human immunodeficiency virus 2; test: Effective concentration of compound to inhibit human immunodeficiency virus HIV-2 multiplication in thymidine-kinase-deficient CEM cells; type: functional, organism-based; conditions: Human immunodeficiency virus 2, CCRF-CEM
How it was run: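 Thymidine-kinase-deficient CEM cells were infected with HIV-2 at 0.005 MOI and incubated 6 days with compound dilutions, alongside infected and uninfected controls without compound. Virus expression was quantified by HIV-2 antigen ELISA. ED50 was interpolated from percent inhibition versus concentration plots; three independent tests.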

[6] = system: Human immunodeficiency virus 2; test: Effective concentration of compound to inhibit human immunodeficiency virus HIV-2 multiplication in MT-4 infected cells; type: functional, organism-based; how it was run: as §1
[7] = system: Human immunodeficiency virus 1; test: Effective concentration of compound to inhibit human immunodeficiency virus HIV-1 wild type strain IIIB multiplication in thymidine-kinase-deficient CEM cells; type: functional, organism-based; conditions: Human immunodeficiency virus 1, CCRF-CEM; how it was run: as §2
[8] = system: Human immunodeficiency virus 1; test: Effective concentration of compound to inhibit human immunodeficiency virus HIV-1 strain N119 multiplication in CEM wild type cells; type: functional, organism-based; conditions: Human immunodeficiency virus 1, CCRF-CEM; how it was run: as §2
CCRF-CEM = test: Cytotoxic concentration was measured in CEM wild-type/thymidine-kinase-deficient CEM Cells; type: functional; conditions: Homo sapiens
How it was run: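 Uninfected CEM wild-type and CEM TK- cultures were exposed to the compound dilutions in parallel with the antiviral tests. Cell growth inhibition of 30% versus control cultures was considered significant. CC50 was interpolated from plots of percent inhibition against concentration.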

[9] = system: Human immunodeficiency virus 1; test: Effective concentration of compound to inhibit human immunodeficiency virus HIV-1 wild type strain IIIB multiplication in MT-4 infected cells; type: functional, organism-based; how it was run: as §1
[10] = system: Human immunodeficiency virus 2; test: Effective dose was measured against human immunodeficiency virus type 2 in thymidine-kinase-deficient CEM Cells; experiment 3; type: functional; conditions: Human immunodeficiency virus 2, CCRF-CEM; read-out: ED50 (the source's name)
How it was run: (§3)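 HIV-2 strain SBL 6669 in CEM TK- cells, infected at 0.005 MOI and kept with compound dilutions for 6 days, with infected and uninfected controls. Readout was HIV-2 antigen ELISA. The 50% effective value was interpolated from % inhibition versus concentration plots. Each line is one of three independent tests.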

[11] = system: Human immunodeficiency virus 2; test: Effective dose was measured against human immunodeficiency virus type 2 in thymidine-kinase-deficient CEM Cells; experiment 1; type: functional; conditions: Human immunodeficiency virus 2, CCRF-CEM; read-out: ED50 (the source's name); how it was run: as §3
[12] = system: Human immunodeficiency virus 2; test: Effective dose was measured against human immunodeficiency virus type 2 in thymidine-kinase-deficient CEM Cells; experiment 2; type: functional; conditions: Human immunodeficiency virus 2, CCRF-CEM; read-out: ED50 (the source's name); how it was run: as §3

Row | EC50 [9] | SMILES | EC50 [1] | EC50 [2] | CC50 (MT4) | EC50 [3] | EC50 [4] | EC50 [5] | EC50 [6] | EC50 [7] | EC50 [8] | CC50 (CCRF-CEM) | EC50 [10] | EC50 [11] | EC50 [12]
1 | 500 nM | Cc1cn([C@H]2C=C[C@@H](CO)O2)c(=O)[nH]c1=O [STAVUDINE] | 1800 nM | > 10000 nM | > 100000 nM | 100 nM | 300 nM | > 10000 nM | 500 nM | > 10000 nM | 800 nM | > 100000 nM |  |  | 
2 | 5 nM | CCc1c(Cc2cc(C)cc(C)c2)n(COC/C=C/c2ccc(OC(=O)c3ccccc3)cc2)c(=O)[nH]c1=O | 1000 nM |  | 35000 nM |  |  |  |  |  |  |  |  |  | 
3 | 20 nM | CCc1c(Cc2cc(C)cc(C)c2)n(COC/C=C/c2ccc(O)cc2)c(=O)[nH]c1=O | 2400 nM | 200 nM | 35000 nM | > 10000 nM | 2 nM | > 10000 nM | > 10000 nM | 6 nM | 400 nM | 32000 nM |  |  | 
4 | 30 nM | CCc1c(Cc2cc(C)cc(C)c2)n(COCc2ccc(OCc3ccccc3)cc2)c(=O)[nH]c1=O | 300 nM |  | 12000 nM |  |  |  |  |  |  |  |  |  | 

Further lines, the compound ahead of its results:

Row | SMILES | EC50 [9] | EC50 [1] | EC50 [2] | CC50 (MT4) | EC50 [3] | EC50 [4] | EC50 [5] | EC50 [6] | EC50 [7] | EC50 [8] | CC50 (CCRF-CEM) | EC50 [10] | EC50 [11] | EC50 [12]
5 | CCOCn1c(Cc2ccccc2)c(C(C)C)c(=O)[nH]c1=O [EMIVIRINE] |  | 79000 nM | > 10000 nM | > 100000 nM | > 10000 nM | 30 nM | > 10000 nM | > 10000 nM | > 10000 nM | > 100000 nM | > 100000 nM |  |  | 
6 | CCOCn1c(Cc2ccccc2)c(C(C)C)c(=O)n(C(=O)c2ccc(OP(=O)(OCCSC(=O)C(C)(C)C)OCC3C=CC(n4cc(C)c(=O)[nH]c4=O)O3)cc2)c1=O (centres undefined) | 30 nM | 2700 nM | 300 nM | 35000 nM | 20 nM | 30 nM | 3000 nM |  | 6 nM | 30 nM | 32000 nM | 4000 nM | 3000 nM | 3000 nM
7 | CCc1c(Cc2cc(C)cc(C)c2)n(COC/C=C/c2ccc(O[P@](=O)(OCCSC(=O)C(C)(C)C)OC[C@@H]3C=C[C@H](n4cc(C)c(=O)[nH]c4=O)O3)cc2)c(=O)[nH]c1=O | 40 nM | 3300 nM | 200 nM | 35000 nM | 100 nM | 10 nM | 4000 nM |  | 5 nM | 300 nM | 32000 nM | 5000 nM | 3000 nM | 4000 nM
8 | CCc1c(Cc2cc(C)cc(C)c2)n(COCc2ccc(O[P@](=O)(OCCSC(=O)C(C)(C)C)OC[C@@H]3C=C[C@H](n4cc(C)c(=O)[nH]c4=O)O3)cc2)c(=O)[nH]c1=O | 3 nM | 400 nM |  | 35000 nM | 100 nM |  | 2000 nM | 4000 nM |  |  | 32000 nM | 2000 nM | 3000 nM | 2000 nM
